How the values were obtained:
Assay type in all cases: functional
Details in all cases: read-out: Activity
SF-539 = assay: Growth inhibition of human SF-539 cells assessed as cell growth at 10 uM incubated for 48 hrs by sulforhodamine B assay relative to control
Summary of the method: (§1)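 Run by the NCI Developmental Therapeutics Program as part of its 60-line human tumour panel. Each compound tested at a single 10 µM dose. Growth expressed as % relative to untreated control cells (100%).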

UACC-62 = assay: Growth inhibition of human UACC-62 cells assessed as cell growth at 10 uM incubated for 48 hrs by sulforhodamine B assay relative to control; summary of the method: as §1
SNB-75 = assay: Growth inhibition of human SNB-75 cells assessed as cell growth at 10 uM incubated for 48 hrs by sulforhodamine B assay relative to control; summary of the method: as §1
NCI-H460 = assay: Growth inhibition of human NCI-H460 cells assessed as cell growth at 10 uM incubated for 48 hrs by sulforhodamine B assay relative to control
Summary of the method: (§2)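 Submitted to the NCI Developmental Therapeutics Program for the NCI60 human tumour cell line panel. First screen at a single 10 µM concentration. Read-out is growth relative to untreated control cells set at 100%.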

IGROV-1 = assay: Growth inhibition of human IGROV-1 cells assessed as cell growth at 10 uM incubated for 48 hrs by sulforhodamine B assay relative to control; summary of the method: as §2
T47D = assay: Growth inhibition of human T47D cells assessed as cell growth at 10 uM incubated for 48 hrs by sulforhodamine B assay relative to control; summary of the method: as §1
NCI/ADR-RES = assay: Growth inhibition of human NCI/ADR-RES cells assessed as cell growth at 10 uM incubated for 48 hrs by sulforhodamine B assay relative to control; summary of the method: as §2
SW-620 = assay: Growth inhibition of human SW-620 cells assessed as cell growth at 10 uM incubated for 48 hrs by sulforhodamine B assay relative to control; summary of the method: as §1
MDA-MB-231 = assay: Growth inhibition of human MDA-MB-231 cells assessed as cell growth at 10 uM incubated for 48 hrs by sulforhodamine B assay relative to control; summary of the method: as §2
RPMI-8226 = assay: Growth inhibition of human RPMI-8226 cells assessed as cell growth at 10 uM incubated for 48 hrs by sulforhodamine B assay relative to control; summary of the method: as §1
A498 = assay: Growth inhibition of human A498 cells assessed as cell growth at 10 uM incubated for 48 hrs by sulforhodamine B assay relative to control
Summary of the method: (§3)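 NCI Developmental Therapeutics Program NCI60 panel. Compounds that were active in the 10 µM one-dose screen went on to dose–response testing. Growth at each concentration is expressed relative to untreated control (100%). GI50 (concentration giving 50% of maximal inhibition of proliferation) and TGI (concentration giving total growth inhibition) were derived from the curves.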

OVCAR-3 = assay: Growth inhibition of human OVCAR-3 cells assessed as cell growth at 10 uM incubated for 48 hrs by sulforhodamine B assay relative to control; summary of the method: as §1
OVCAR-4 = assay: Growth inhibition of human OVCAR-4 cells assessed as cell growth at 10 uM incubated for 48 hrs by sulforhodamine B assay relative to control; summary of the method: as §1
MDA-MB-435 = assay: Growth inhibition of human MDA-MB-435 cells assessed as cell growth at 10 uM incubated for 48 hrs by sulforhodamine B assay relative to control; summary of the method: as §2
MCF7 = assay: Growth inhibition of human MCF7 cells assessed as cell growth at 10 uM incubated for 48 hrs by sulforhodamine B assay relative to control; summary of the method: as §2
LOX IMVI = assay: Growth inhibition of human LOX IMVI cells assessed as cell growth at 10 uM incubated for 48 hrs by sulforhodamine B assay relative to control; summary of the method: as §2
OVCAR-8 = assay: Growth inhibition of human OVCAR-8 cells assessed as cell growth at 10 uM incubated for 48 hrs by sulforhodamine B assay relative to control; summary of the method: as §1
NCI-H226 = assay: Growth inhibition of human NCI-H226 cells assessed as cell growth at 10 uM incubated for 48 hrs by sulforhodamine B assay relative to control; summary of the method: as §2
HOP-92 = assay: Growth inhibition of human HOP-92 cells assessed as cell growth at 10 uM incubated for 48 hrs by sulforhodamine B assay relative to control; summary of the method: as §2
HCT-15 = assay: Growth inhibition of human HCT-15 cells assessed as cell growth at 10 uM incubated for 48 hrs by sulforhodamine B assay relative to control; summary of the method: as §2
PC-3 = assay: Growth inhibition of human PC-3 cells assessed as cell growth at 10 uM incubated for 48 hrs by sulforhodamine B assay relative to control; summary of the method: as §1
CCRF-CEM = assay: Growth inhibition of human CCRF-CEM cells assessed as cell growth at 10 uM incubated for 48 hrs by sulforhodamine B assay relative to control; summary of the method: as §3
K562 = assay: Growth inhibition of human K562 cells assessed as cell growth at 10 uM incubated for 48 hrs by sulforhodamine B assay relative to control; summary of the method: as §2
COLO 205 = assay: Growth inhibition of human COLO 205 cells assessed as cell growth at 10 uM incubated for 48 hrs by sulforhodamine B assay relative to control; summary of the method: as §3
SF-268 = assay: Growth inhibition of human SF-268 cells assessed as cell growth at 10 uM incubated for 48 hrs by sulforhodamine B assay relative to control; summary of the method: as §1
OVCAR-5 = assay: Growth inhibition of human OVCAR-5 cells assessed as cell growth at 10 uM incubated for 48 hrs by sulforhodamine B assay relative to control; summary of the method: as §1
SNB-19 = assay: Growth inhibition of human SNB-19 cells assessed as cell growth at 10 uM incubated for 48 hrs by sulforhodamine B assay relative to control; summary of the method: as §1
SN12C = assay: Growth inhibition of human SN12C cells assessed as cell growth at 10 uM incubated for 48 hrs by sulforhodamine B assay relative to control; summary of the method: as §1
UO-31 = assay: Growth inhibition of human UO-31 cells assessed as cell growth at 10 uM incubated for 48 hrs by sulforhodamine B assay relative to control; summary of the method: as §1
UACC-257 = assay: Growth inhibition of human UACC-257 cells assessed as cell growth at 10 uM incubated for 48 hrs by sulforhodamine B assay relative to control; summary of the method: as §1
MOLT-4 = assay: Growth inhibition of human MOLT-4 cells assessed as cell growth at 10 uM incubated for 48 hrs by sulforhodamine B assay relative to control; summary of the method: as §2
SK-MEL-5 = assay: Growth inhibition of human SK-MEL-5 cells assessed as cell growth at 10 uM incubated for 48 hrs by sulforhodamine B assay relative to control; summary of the method: as §1
Malme-3M = assay: Growth inhibition of human Malme-3M cells assessed as cell growth at 10 uM incubated for 48 hrs by sulforhodamine B assay relative to control; summary of the method: as §2
Hs-578T = assay: Growth inhibition of human Hs-578T cells assessed as cell growth at 10 uM incubated for 48 hrs by sulforhodamine B assay relative to control; summary of the method: as §2
NCI-H322M = assay: Growth inhibition of human NCI-H322M cells assessed as cell growth at 10 uM incubated for 48 hrs by sulforhodamine B assay relative to control; summary of the method: as §2
RXF 393 = assay: Growth inhibition of human RXF 393 cells assessed as cell growth at 10 uM incubated for 48 hrs by sulforhodamine B assay relative to control; summary of the method: as §1

Row | Structure (SMILES) | growth at 10 µM (SF-539) | growth at 10 µM (SNB-75) | growth at 10 µM (NCI-H460) | growth at 10 µM (IGROV-1) | growth at 10 µM (T47D) | growth at 10 µM (NCI/ADR-RES) | growth at 10 µM (SW-620) | growth at 10 µM (MDA-MB-231) | growth at 10 µM (RPMI-8226) | growth at 10 µM (A498) | growth at 10 µM (OVCAR-3) | growth at 10 µM (OVCAR-4) | growth at 10 µM (MDA-MB-435) | growth at 10 µM (MCF7) | growth at 10 µM (LOX IMVI) | growth at 10 µM (OVCAR-8) | growth at 10 µM (NCI-H226) | growth at 10 µM (HOP-92) | growth at 10 µM (HCT-15) | growth at 10 µM (CCRF-CEM) | also measured
1 | CC(=O)Nc1ccc(S(=O)(=O)n2ccc(-c3ccc4c(c3)CCC(C)(C)O4)n2)cc1 | 73.8% | 81.5% | 41.4% | 68% | 31.1% | 56.9% | 82.5% | 88.6% | 43.7% | 21.9% | 74.4% | 46.2% | 67.3% | 66.2% | 64.1% | 69.4% | 52.4% | 69.8% | 59.3% | 55.4% | growth at 10 µM (UACC-62): 62.4%; growth at 10 µM (PC-3): 44.4%; growth at 10 µM (K562): 36.7%; growth at 10 µM (COLO 205): 88.8%; growth at 10 µM (SF-268): 77.2%; growth at 10 µM (OVCAR-5): 96.3%; growth at 10 µM (SNB-19): 73.3%; growth at 10 µM (SN12C): 89%; growth at 10 µM (UO-31): 67.9%; growth at 10 µM (UACC-257): 46%; growth at 10 µM (MOLT-4): 50.7%; growth at 10 µM (SK-MEL-5): 26.3%; growth at 10 µM (Malme-3M): 82.5%; growth at 10 µM (Hs-578T): 102%; growth at 10 µM (NCI-H322M): 89%
2 | CCc1ccccc1NC(=O)c1sc2nc3c(cc2c1N)C(=O)CCC3 | -17% | -15.4% | 6.42% | 33.3% | 22% | 5% | 24% | 36% | -1% | -9.7% | -12.7% | 41% | -56.6% | 8.32% | 42.6% | 24.3% | 64% | 54% | 29% | 4% | growth at 10 µM (RXF 393): -4%; growth at 10 µM (K562): 11%; growth at 10 µM (COLO 205): -68%; growth at 10 µM (SF-268): 40.4%; growth at 10 µM (OVCAR-5): 22%; growth at 10 µM (SNB-19): 35%; growth at 10 µM (SN12C): 40%; growth at 10 µM (UO-31): 44.5%; growth at 10 µM (UACC-257): 60%; growth at 10 µM (MOLT-4): 24.4%; growth at 10 µM (SK-MEL-5): 17%; growth at 10 µM (Malme-3M): 60.8%; growth at 10 µM (Hs-578T): 22.6%; growth at 10 µM (NCI-H322M): 46.3%

— ChEMBL document CHEMBL4715736, “Identification of anticancer agents based on the thieno[2,3-b]pyridine and 1H-pyrazole molecular scaffolds” (2016)
